Usually Cmax stands for the maximum level reached in the sampled fluid or tissue. As a reminder, the AUC is concentration integrated over time.

The values below come from ChEMBL document CHEMBL1124953, “Orally effective acid prodrugs of the beta-lactamase inhibitor sulbactam” (J Med Chem, 1990).

Series [1] can be described thus: Maximum Concentration of the compound. Particulars: in vivo. Type of series: ADME, organism-based. A digest of the protocol:
(§1)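 Male outbred CD rats (70-90 g), five per prodrug, given 10 mg/kg orally in CMC diluent. Orbital plexus blood into heparinized tubes, plasma sampled over 4 h. Plasma sulbactam quantified by synergistic agar-well bioassay: Pasteurella hemolytica (ATCC 43823) in Mueller-Hinton agar with ampicillin and triphenyltetrazolium chloride, 18 h at 37 °C. Standard curve 10-0.1 μg/mL in rat plasma, zone-size regression. AUC and Cmax from concentration-time plot.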

Series [2] in a line: Area under curve (AUC) was determined. Type of series: ADME. Also on record: concentration or dose not given beside the values. The procedure, abridged:
as §1

The molecule `CC1(C)[C@H](C(=O)OCOC(=O)CCCC(=O)O)N2C(=O)C[C@H]2S1(=O)=O` yielded a Cmax in series [1] of 8200 ng/mL. The same molecule registered an AUC in series [2] of 10000 ng·h/mL.
The corresponding values for `CC1(C)[C@H](C(=O)OCOC(=O)CCCCC(=O)OCc2ccccc2)N2C(=O)C[C@H]2S1(=O)=O` are 1600 ng/mL and 2300 ng·h/mL.
As for `CC1(C)[C@H](C(=O)OCOC(=O)CC(=O)O)N2C(=O)C[C@H]2S1(=O)=O`, the Cmax in series [1] is 2000 ng/mL. In series [2], this molecule yielded an exposure (AUC) of 3500 ng·h/mL.
The like results for `CC1(C)[C@H](C(=O)OCOC(=O)CCCCC(=O)O)N2C(=O)C[C@H]2S1(=O)=O` were, in that order, 5200 ng/mL and 7500 ng·h/mL.
The corresponding values for `CC(C)(C(=O)O)C(=O)OCOC(=O)[C@@H]1N2C(=O)C[C@H]2S(=O)(=O)C1(C)C` are 3900 ng/mL and 6200 ng·h/mL.
The like results for `CC(C)(C)C(=O)OCOC(=O)[C@@H]1N2C(=O)C[C@H]2S(=O)(=O)C1(C)C` [SULBACTAM PIVOXIL] were, in that order, 6200 ng/mL and 8500 ng·h/mL.
In turn, `CC1(C)[C@H](C(=O)O)N2C(=O)C[C@H]2S1(=O)=O` [SULBACTAM] came in with a Cmax in series [1] of 700 ng/mL. In series [2], this molecule showed an AUC of 1400 ng·h/mL.
